# ChEMBL document CHEMBL1938334, “Quinoline tricyclic derivatives. Design, synthesis and evaluation of the antiviral activity of three new classes of RNA-dependent RNA polymerase inhibitors” (Bioorg Med Chem, 2011)
# pEC50: −log10 of the molar value.
# System: not listed separately
# Assay: Cytotoxicity against human MT4 cells after 96 hrs by MTT assay
# Assay type: cell-based
# Conditions: not given
# How it was run: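 Exponentially growing MT-4 cells seeded at 1×10^5 cells/mL in RPMI-1640 with 10% FBS, penicillin and streptomycin. Incubated with serial compound dilutions at 37 °C, 5% CO2 for 96 h; viability by MTT. CC50 by linear regression relative to untreated controls; mean of three independent determinations.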
row,Structure (SMILES),CC50 at 96 h
1,c1cnc2cc3nccnc3cc2c1,> 100 µM
2,c1cnc2cc3[nH]cnc3cc2c1,> 100 µM
3,[O-][n+]1n[nH]c2c(Cl)c3nccc(O)c3cc21,> 100 µM
4,[O-][n+]1n[nH]c2c(Cl)c3ncccc3cc21,> 100 µM
5,CC(=O)n1nnc2c(Cl)c3ncccc3cc21,46 µM
6,O=[N+]([O-])c1ccc(-c2nc3cc4cccnc4cc3[nH]2)c2ccccc12,6 µM

# System: Human immunodeficiency virus 1
# Assay: Antiviral activity against HIV1 3B infected in human MT4 cells assessed as inhibition of virus-induced cytopathogenicity after 4 days by MTT assay
# Assay type: functional, organism-based
# Conditions: Human immunodeficiency virus 1, 3B, MT4, 96 h
# How it was run: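 MT-4 cells (1×10^4 per well) were infected with HIV-1 IIIB at 100 CCID50, m.o.i. 0.01, together with serial compound dilutions. Viability was read by MTT after 4 days at 37 °C. EC50 was taken by linear regression versus untreated controls. Mean of three determinations.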
row,Structure (SMILES),pEC50
1,c1cnc2cc3nccnc3cc2c1,< 4.00
2,c1cnc2cc3[nH]cnc3cc2c1,< 4.00
3,[O-][n+]1n[nH]c2c(Cl)c3nccc(O)c3cc21,< 4.00
4,[O-][n+]1n[nH]c2c(Cl)c3ncccc3cc21,< 4.00
5,CC(=O)n1nnc2c(Cl)c3ncccc3cc21,< 4.34
6,O=[N+]([O-])c1ccc(-c2nc3cc4cccnc4cc3[nH]2)c2ccccc12,< 5.22

# System: not listed separately
# Assay: Cytotoxicity against MDBK cells after 48 to 96 hrs by MTT assay
# Assay type: cell-based, Bos taurus
# Conditions: cattle
# How it was run: (§1)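 MDBK seeded at 6×10^5 and BHK at 1×10^6 cells/mL in MEM-Earle's with L-glutamine, 1 mM pyruvate, kanamycin, plus 10% horse serum (MDBK) or 10% FBS (BHK). Cells were grown at 37 °C, 5% CO2 with serial compound dilutions (DMSO stocks diluted in medium). Viability by MTT after 48–96 h. CC50 was taken by linear regression versus untreated controls; three independent determinations.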
row,Structure (SMILES),CC50
1,C[C@@]1(O)[C@H](O)[C@@H](CO)O[C@H]1n1cnc2c(=O)[nH]c(N)nc21 [2'-B-METHYL-GUANOSINE],> 10 µM
2,c1cnc2cc3nccnc3cc2c1,> 100 µM
3,c1cnc2cc3[nH]cnc3cc2c1,> 100 µM
4,[O-][n+]1n[nH]c2c(Cl)c3nccc(O)c3cc21,> 100 µM
5,[O-][n+]1n[nH]c2c(Cl)c3ncccc3cc21,> 100 µM
6,CC(=O)n1nnc2c(Cl)c3ncccc3cc21,30 µM
7,O=[N+]([O-])c1ccc(-c2nc3cc4cccnc4cc3[nH]2)c2ccccc12,18 µM

# System: not listed separately
# Assay: Antiviral activity against Bovine viral diarrhea virus 1-NADL infected in MDBK cells assessed as inhibition of virus-induced cytopathogenicity after 3 to 4 days by MTT assay
# Assay type: functional, cell-based
# Conditions: Bovine viral diarrhea virus isolates and strains
# How it was run: (§2)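 Host cells were seeded in 96-well plates at 3×10^4 cells/well (MDBK) or 5×10^4 cells/well (BHK-21) and grown to confluent monolayers overnight. They were infected at m.o.i. 0.01 in maintenance MEM with 0.5% inactivated FBS. Serial compound dilutions were added after 1 h. Viability was read by MTT after 3–4 days at 37 °C. EC50 was taken by linear regression against untreated controls. Mean of three determinations.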
row,Structure (SMILES),pEC50
1,C[C@@]1(O)[C@H](O)[C@@H](CO)O[C@H]1n1cnc2c(=O)[nH]c(N)nc21 [2'-B-METHYL-GUANOSINE],5.96
2,c1cnc2cc3nccnc3cc2c1,< 4.00
3,c1cnc2cc3[nH]cnc3cc2c1,< 4.00
4,[O-][n+]1n[nH]c2c(Cl)c3nccc(O)c3cc21,< 4.00
5,[O-][n+]1n[nH]c2c(Cl)c3ncccc3cc21,< 4.00
6,CC(=O)n1nnc2c(Cl)c3ncccc3cc21,< 4.52
7,O=[N+]([O-])c1ccc(-c2nc3cc4cccnc4cc3[nH]2)c2ccccc12,< 4.74

# System: not listed separately
# Assay: Cytotoxicity against BHK21 cells after 48 to 96 hrs by MTT assay
# Assay type: cell-based, Mesocricetus auratus, BHK-21
# Conditions: hamster
# How it was run: as §1
row,Structure (SMILES),CC50
1,C[C@@]1(O)[C@H](O)[C@@H](CO)O[C@H]1n1cnc2c(=O)[nH]c(N)nc21 [2'-B-METHYL-GUANOSINE],> 10 µM
2,c1cnc2cc3nccnc3cc2c1,> 100 µM
3,c1cnc2cc3[nH]cnc3cc2c1,> 100 µM
4,[O-][n+]1n[nH]c2c(Cl)c3nccc(O)c3cc21,> 100 µM
5,[O-][n+]1n[nH]c2c(Cl)c3ncccc3cc21,> 100 µM
6,C[C@@]1(O)[C@H](O)[C@@H](CO)O[C@H]1n1ccc(N)nc1=O,> 100 µM
7,CC(=O)n1nnc2c(Cl)c3ncccc3cc21,72 µM
8,O=[N+]([O-])c1ccc(-c2nc3cc4cccnc4cc3[nH]2)c2ccccc12,> 100 µM

# System: Yellow fever virus
# Assay: Antiviral activity against Yellow fever virus 17D Stamaril Pasteur J07B01 infected in hamster BHK21 cells assessed as inhibition of virus-induced cytopathogenicity after 3 to 4 days by MTT assay
# Assay type: functional, cell-based
# Conditions: Stamaril Pasteur J07B01, BHK-21
# How it was run: as §2
row,Structure (SMILES),pEC50
1,C[C@@]1(O)[C@H](O)[C@@H](CO)O[C@H]1n1cnc2c(=O)[nH]c(N)nc21 [2'-B-METHYL-GUANOSINE],5.72
2,c1cnc2cc3nccnc3cc2c1,< 4.00
3,c1cnc2cc3[nH]cnc3cc2c1,< 4.00
4,[O-][n+]1n[nH]c2c(Cl)c3nccc(O)c3cc21,< 4.00
5,[O-][n+]1n[nH]c2c(Cl)c3ncccc3cc21,< 4.00
6,CC(=O)n1nnc2c(Cl)c3ncccc3cc21,< 4.14
7,O=[N+]([O-])c1ccc(-c2nc3cc4cccnc4cc3[nH]2)c2ccccc12,< 4.00

# System: Reovirus sp.
# Assay: Antiviral activity against Reovirus type-1 3651 infected in hamster BHK21 cells assessed as inhibition of virus-induced cytopathogenicity after 3 to 4 days by MTT assay
# Assay type: functional, organism-based
# Conditions: Reovirus sp., 3651, BHK-21
# How it was run: as §2
row,Structure (SMILES),pEC50
1,c1cnc2cc3[nH]cnc3cc2c1,< 4.00
2,[O-][n+]1n[nH]c2c(Cl)c3nccc(O)c3cc21,< 4.00
3,C[C@@]1(O)[C@H](O)[C@@H](CO)O[C@H]1n1ccc(N)nc1=O,4.80
4,O=[N+]([O-])c1ccc(-c2nc3cc4cccnc4cc3[nH]2)c2ccccc12,4.30

# System: not listed separately
# Assay: Cytotoxicity against african green monkey Vero 76 cells after 48 to 96 hrs by crystal violet staining
# Assay type: cell-based
# Conditions: chlorocebus sabaeus
# How it was run: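 Vero-76 cells were seeded at 4×10^5 cells/mL in D-MEM with L-glutamine, kanamycin and 10% FBS, then exposed to serial compound dilutions at 37 °C, 5% CO2 for 48–96 h. Viability was read by crystal violet staining. 50% cytotoxic concentration by linear regression relative to untreated controls; mean of three independent determinations.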
row,Structure (SMILES),CC50
1,O=c1cnn([C@@H]2O[C@H](CO)[C@@H](O)[C@H]2O)c(=O)[nH]1 [6-AZAURIDINE],≥ 12.5 µM
2,C#C[C@@]1(O)[C@H](O)[C@@H](CO)O[C@H]1n1ccc(N)nc1=O [2'-ETHYNYL-D-CYTIDINE],> 100 µM
3,Nc1nc2c(ncn2COCCO)c(=O)[nH]1 [ACYCLOVIR],> 100 µM
4,c1cnc2cc3nccnc3cc2c1,> 100 µM
5,c1cnc2cc3[nH]cnc3cc2c1,> 100 µM
6,[O-][n+]1n[nH]c2c(Cl)c3nccc(O)c3cc21,> 100 µM
7,[O-][n+]1n[nH]c2c(Cl)c3ncccc3cc21,> 100 µM
8,COc1c(C)c2c(c(O)c1C/C=C(\C)CCC(=O)O)C(=O)OC2 [MYCOPHENOLIC ACID],≥ 12.5 µM
9,CC(=O)n1nnc2c(Cl)c3ncccc3cc21,> 100 µM
10,O=[N+]([O-])c1ccc(-c2nc3cc4cccnc4cc3[nH]2)c2ccccc12,> 100 µM

# System: Coxsackievirus B5
# Assay: Antiviral activity against Human coxsackievirus B5 Ohio-1 infected in african green monkey Vero 76 cells assessed as reduction of virus-induced plaque formation after 3 days using crystal violet staining
# Assay type: functional, organism-based
# Conditions: Enterovirus B, Ohio-1, Vero, 72 h
row,Structure (SMILES),pEC50
1,C#C[C@@]1(O)[C@H](O)[C@@H](CO)O[C@H]1n1ccc(N)nc1=O [2'-ETHYNYL-D-CYTIDINE],4.57
2,c1cnc2cc3nccnc3cc2c1,< 4.00
3,c1cnc2cc3[nH]cnc3cc2c1,< 4.00
4,[O-][n+]1n[nH]c2c(Cl)c3nccc(O)c3cc21,< 4.00
5,[O-][n+]1n[nH]c2c(Cl)c3ncccc3cc21,4.07
6,CC(=O)n1nnc2c(Cl)c3ncccc3cc21,< 4.00
7,O=[N+]([O-])c1ccc(-c2nc3cc4cccnc4cc3[nH]2)c2ccccc12,< 4.00

# System: Poliovirus 1
# Assay: Antiviral activity against Human poliovirus 1 strain Sabin Chat infected in african green monkey Vero 76 cells assessed as virus-induced reduction of plaque formation after 2 days using crystal violet staining
# Assay type: functional, cell-based
# Conditions: Enterovirus C, 48 h
row,Structure (SMILES),pEC50
1,c1cnc2cc3nccnc3cc2c1,< 4.00
2,c1cnc2cc3[nH]cnc3cc2c1,< 4.00
3,[O-][n+]1n[nH]c2c(Cl)c3nccc(O)c3cc21,< 4.00
4,[O-][n+]1n[nH]c2c(Cl)c3ncccc3cc21,< 4.00
5,CC(=O)n1nnc2c(Cl)c3ncccc3cc21,< 4.00
6,O=[N+]([O-])c1ccc(-c2nc3cc4cccnc4cc3[nH]2)c2ccccc12,< 4.00

# System: Human orthopneumovirus
# Assay: Antiviral activity against Human respiratory syncytial virus A2 infected in african green monkey Vero 76 cells assessed as reduction of virus-induced plaque formation after 5 days using crystal violet staining
# Assay type: functional, organism-based
# Conditions: 120 h
row,Structure (SMILES),pEC50
1,O=c1cnn([C@@H]2O[C@H](CO)[C@@H](O)[C@H]2O)c(=O)[nH]1 [6-AZAURIDINE],5.92
2,[O-][n+]1n[nH]c2c(Cl)c3nccc(O)c3cc21,< 4.00
3,[O-][n+]1n[nH]c2c(Cl)c3ncccc3cc21,< 4.00
4,CC(=O)n1nnc2c(Cl)c3ncccc3cc21,< 4.00
5,O=[N+]([O-])c1ccc(-c2nc3cc4cccnc4cc3[nH]2)c2ccccc12,< 4.00

# System: Vesicular stomatitis Indiana virus
# Assay: Antiviral activity against clinical isolate Vesicular stomatitis Indiana virus infected in african green monkey Vero 76 cells assessed as reduction of virus-induced plaque formation after 2 days using crystal violet staining
# Assay type: functional, organism-based
# Conditions: 48 h
row,Structure (SMILES),pEC50
1,c1cnc2cc3nccnc3cc2c1,< 4.00
2,c1cnc2cc3[nH]cnc3cc2c1,< 4.00
3,[O-][n+]1n[nH]c2c(Cl)c3nccc(O)c3cc21,< 4.00
4,[O-][n+]1n[nH]c2c(Cl)c3ncccc3cc21,< 4.00
5,CC(=O)n1nnc2c(Cl)c3ncccc3cc21,< 4.00
6,O=[N+]([O-])c1ccc(-c2nc3cc4cccnc4cc3[nH]2)c2ccccc12,< 4.00

# System: not listed separately
# Assay: Antiviral activity against Vaccinia virus Lister Elstree infected in african green monkey Vero 76 cells assessed as reduction of virus-induced plaque formation after 3 days using crystal violet staining
# Assay type: functional, cell-based
# Conditions: 72 h
row,Structure (SMILES),pEC50
1,c1cnc2cc3nccnc3cc2c1,< 4.00
2,c1cnc2cc3[nH]cnc3cc2c1,< 4.00
3,[O-][n+]1n[nH]c2c(Cl)c3nccc(O)c3cc21,< 4.00
4,[O-][n+]1n[nH]c2c(Cl)c3ncccc3cc21,< 4.00
5,COc1c(C)c2c(c(O)c1C/C=C(\C)CCC(=O)O)C(=O)OC2 [MYCOPHENOLIC ACID],5.82
6,CC(=O)n1nnc2c(Cl)c3ncccc3cc21,< 4.00
7,O=[N+]([O-])c1ccc(-c2nc3cc4cccnc4cc3[nH]2)c2ccccc12,< 4.00

# System: Human alphaherpesvirus 1
# Assay: Antiviral activity against Human herpesvirus 1 strain KOS infected in african green monkey Vero 76 cells assessed as reduction of virus-induced plaque formation after 3 days using crystal violet staining
# Assay type: functional, organism-based
# Conditions: Human alphaherpesvirus 1, KOS, 72 h
row,Structure (SMILES),pEC50
1,c1cnc2cc3nccnc3cc2c1,< 4.00
2,c1cnc2cc3[nH]cnc3cc2c1,< 4.00
3,[O-][n+]1n[nH]c2c(Cl)c3ncccc3cc21,< 4.00
4,CC(=O)n1nnc2c(Cl)c3ncccc3cc21,< 4.00
